Laboratory results as given in ChEMBL document CHEMBL4390663, “Cationic biaryl 1,2,3-triazolyl peptidomimetic amphiphiles: synthesis, antibacterial evaluation and preliminary mechanism of action studies” (Eur J Med Chem, 2019).

Columns and labels:
Staphylococcus aureus [1] = test: Antimicrobial activity against methicillin-resistant Staphylococcus aureus clinical isolate incubated for 18 hrs by CLSI method; type: functional
Pseudomonas aeruginosa = test: Antimicrobial activity against Pseudomonas aeruginosa ATCC 27853 incubated for 18 hrs by CLSI method; type: functional
Summary of the method: (§1)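 Screen run by CO-ADD: mid-log cultures in cation-adjusted MHB, 5 × 10^5 CFU/mL, compounds at up to 32 μg/mL in 1:2 serial dilutions (8 steps), final DMSO ≤0.5%, duplicate. 37 °C for 18 h without shaking; OD600 read against media-only and untreated-bacteria references. MIC = lowest concentration giving ≥80% inhibition; colistin standard.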

Staphylococcus aureus [2] = test: Antimicrobial activity against Staphylococcus aureus ATCC 29213 incubated for 24 hrs by CLSI method; type: functional; details: ATCC 29213, 24 h
Summary of the method: (§2)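 Broth microdilution per CLSI aerobic guidance in Mueller Hinton broth, ambient air, 35 °C for 24 h. DMSO stocks were diluted in water, then serially diluted with double-strength broth inoculum added, for final 0.25–128 μg/mL. […] MIC was read visually as the lowest concentration inhibiting growth; the modal value of triplicates was recorded.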

Streptococcus pneumoniae [3] = test: Antibacterial activity against Streptococcus pneumoniae ATCC 49619 incubated for 24 hrs by CLSI method; type: functional; details: ATCC 49619, 24 h
Summary of the method: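 CLSI broth microdilution in MHB with 2.5% lysed horse blood, 5% CO2, 35 °C, 24 h. Compounds from 5 mg/mL DMSO stocks diluted in water plus double-strength broth; final 0.25–128 μg/mL. […] Triplicate; modal MIC read visually as lowest growth-inhibiting concentration.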

Staphylococcus aureus [4] = test: Antibacterial activity against methicillin-resistant Staphylococcus aureus NCTC 10442 incubated for 24 hrs by CLSI method; type: functional; details: NCTC 10442, 24 h; summary of the method: as §2
Clostridioides difficile [5] = test: Antibacterial activity against Clostridium difficile NSW132 RT027 incubated for 48 hrs by CLSI method; type: functional; details: NSW132 RT027, 48 h
Summary of the method: (§3)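 Broth microdilution per CLSI anaerobe method in pre-reduced (2-4 h) Brucella broth with haemin and vitamin K, 35 °C anaerobically for 48 h. Compounds from 5 mg/mL DMSO stocks, twofold dilutions in water mixed with double-strength broth; final 0.25–128 μg/mL. […] Triplicate; modal MIC read visually as lowest concentration inhibiting growth.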

[6] = Cytotoxicity against human HEK293 cells assessed as reduction in cell growth incubated for 20 hrs by resazurin dye-based fluorometric assay
Summary of the method: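 HEK293 cells, 5000 per well in DMEM + 10% FBS, exposed to compounds (top 32 μg/mL, 1:2 serial dilution ×8, ≤0.5% DMSO, duplicate) for 20 h at 37 °C, 5% CO2. Resazurin added (2.3 μg/mL final), 3 h further; fluorescence ex 560/em 590 nm. CC50 from sigmoidal dose-response fit against log concentration; tamoxifen standard.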

Streptococcus pneumoniae [7] = test: Antibacterial activity against MDR Streptococcus pneumoniae ATCC 700677 incubated for 18 hrs by CLSI method; type: functional; details: ATCC 700677, 18 h
Klebsiella pneumoniae = test: Antibacterial activity against Klebsiella pneumoniae 700603 incubated for 18 hrs by CLSI method; type: functional; summary of the method: as §1
Enterococcus faecalis [8] = test: Antibacterial activity against Enterococcus faecalis ATCC 29212 incubated for 24 hrs by CLSI method; type: functional; details: ATCC 29212, 24 h
Staphylococcus aureus [9] = test: Antimicrobial activity against glycopeptide intermediate susceptible Staphylococcus aureus NRS17 incubated for 18 hrs by CLSI method; type: functional; details: NRS17, 18 h
Staphylococcus aureus [10] = test: Antimicrobial activity against vancomycin resistant Staphylococcus aureus NARSA VRS10 incubated for 18 hrs by CLSI method; type: functional; details: NARSA VRS10, 18 h
Acinetobacter baumannii [11] = test: Antimicrobial activity against Acinetobacter baumannii ATCC 19606 incubated for 18 hrs by CLSI method; type: functional; summary of the method: as §1
Clostridioides difficile [12] = test: Antibacterial activity against Clostridium difficile ATCC 700057 incubated for 48 hrs by CLSI method; type: functional; details: ATCC 700057, 48 h; summary of the method: as §3
Escherichia coli [13] = test: Antibacterial activity against Escherichia coli ATCC 25922 incubated for 18 hrs by CLSI method; type: functional; summary of the method: as §1
Enterococcus faecalis [14] = test: Antimicrobial activity against vancomycin-resistant Enterococcus faecalis clinical isolate incubated for 18 hrs by CLSI method; type: functional
Staphylococcus aureus [15] = test: Antimicrobial activity against Staphylococcus aureus ATCC 43300 incubated for 18 hrs by CLSI method; type: functional; details: ATCC 43300, 18 h
Staphylococcus aureus [16] = test: Antimicrobial activity against methicillin-resistant Staphylococcus aureus ATCC 43300 incubated for 18 hrs by CLSI method; type: functional; details: ATCC 43300, 18 h
Staphylococcus aureus [17] = test: Antimicrobial activity against methicillin-resistant Staphylococcus aureus clinical isolate with reduced daptomycin susceptibility incubated for 18 hrs by CLSI method; type: functional
Staphylococcus aureus [18] = test: Antimicrobial activity against glycopeptide intermediate susceptible/methicillin-resistant Staphylococcus aureus NRS1 incubated for 18 hrs by CLSI method; type: functional; details: NRS1, 18 h
Escherichia coli [19] = test: Induction of cytoplasmic membrane depolarization in Escherichia coli NCTC 10418 at 64 ug/ml incubated for 30 mins by diSC35 staining based fluorescence assay relative to control; type: functional
Summary of the method: (§4)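 Mid-log cells (1.5 McFarland) loaded with 4 µM diSC3(5) in the dark at room temperature: S. aureus in PBS 30 min; E. coli in 5 mM HEPES/20 mM glucose pH 7.2 for 60 min, then 100 mM KCl and 0.5 mM EDTA. Baseline fluorescence (ex 620/em 670 nm) ~8 min, then compound added (final 32 µg/mL S. aureus, 64 µg/mL E. coli), tracked ~30 min.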

Staphylococcus aureus [20] = test: Bactericidal activity against exponential phase of Staphylococcus aureus ATCC 29213 assessed as reduction in bacterial count at 4 ug/ml measured at 2 hrs by time-kill kinetics assay; type: functional, organism-based
Escherichia coli [21] = test: Induction of plasma membrane permeabilization in Escherichia coli NCTC 10418 at 64 ug/ml measured for 30 mins by propidium iodide staining based fluorescence assay relative to control; type: functional, organism-based
[22] = Haemolytic activity in sheep erythrocytes at 5 ug/ml incubated for 2 hrs under shaking condition relative to control; type: ADME, cell-based, Ovis aries, Erythrocyte; details: read-out: Activity
Summary of the method: (§5)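 Compounds in PBS mixed with washed sheep erythrocytes (2% final) at 5 or 50 μg/mL, rocked 2 h at 37 °C, centrifuged; supernatant absorbance at 540 nm. PBS-only value subtracted, then expressed relative to water lysis (100%). Triplicate, means reported.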

[23] = Haemolytic activity in sheep erythrocytes at 50 ug/ml incubated for 2 hrs under shaking condition relative to control; type: ADME, cell-based, Ovis aries, Erythrocyte; details: read-out: Activity; summary of the method: as §5
Staphylococcus aureus [24] = test: Induction of cytoplasmic membrane depolarization in Staphylococcus aureus ATCC 29213 at 32 ug/ml incubated for 30 mins by diSC35 staining based fluorescence assay relative to control; type: functional; summary of the method: as §4
Escherichia coli [25] = test: Induction of plasma membrane permeabilization in Escherichia coli NCTC 10418 at 32 ug/ml measured for 30 mins by propidium iodide staining based fluorescence assay relative to control; type: functional
Summary of the method: (§6)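 Mid-log cells (1.5 McFarland) with 4 µM propidium iodide, dark, room temperature: S. aureus in PBS 30 min; E. coli in 5 mM HEPES/20 mM glucose pH 7.2 for 60 min, then 100 mM KCl and 0.5 mM EDTA. Fluorescence (ex 544/em 615 nm) read ~8 min baseline, then ~30 min after compound at 32 µg/mL final.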

Staphylococcus aureus [26] = test: Induction of plasma membrane permeabilization in Staphylococcus aureus ATCC 29213 at 32 ug/ml measured for 30 mins by propidium iodide staining based fluorescence assay relative to control; type: functional; summary of the method: as §6
Acinetobacter baumannii [27] = test: Antimicrobial activity against Acinetobacter baumannii incubated for 24 hrs by broth microdilution method; type: functional
Staphylococcus aureus [28] = test: Antimicrobial activity against methicillin-resistant Staphylococcus aureus incubated for 24 hrs by broth microdilution method; type: functional; summary of the method: as §2
Clostridioides difficile [29] = test: Antimicrobial activity against Clostridium difficile incubated for 24 hrs by broth microdilution method; type: functional
Enterococcus faecalis [30] = test: Antimicrobial activity against vancomycin-resistant Enterococcus faecalis incubated for 24 hrs by broth microdilution method; type: functional
[31] = Klebsiella pneumoniae, 700603, 18 h
[32] = ATCC 19606 = CIP 70.34 = JCM 6841, 18 h

Molecule | MIC (Pseudomonas aeruginosa; ATCC 27853, 18 h) [µg/mL] | MIC (Staphylococcus aureus [2]) [µg/mL] | MIC (Streptococcus pneumoniae [3]) [µg/mL] | MIC (Staphylococcus aureus [4]) [µg/mL] | MIC (Clostridioides difficile [5]) [µg/mL] | CC50 at 20 h [6] [µg/mL] | MIC (Klebsiella pneumoniae; [31]) [µg/mL] | MIC (Enterococcus faecalis [8]) [µg/mL] | MIC (Acinetobacter baumannii [11]; [32]) [µg/mL] | MIC (Clostridioides difficile [12]) [µg/mL] | MIC (Escherichia coli [13]; ATCC 25922, 18 h) [µg/mL] | MIC (Staphylococcus aureus [15]) [µg/mL] | Activity (Escherichia coli [19]) | hemolysis at 2 h, 5 ug/ml [22] [%] | hemolysis at 2 h, 50 ug/ml [23] [%] | Activity (Staphylococcus aureus [24]) | Activity (Escherichia coli [25]) | Activity (Staphylococcus aureus [26]) [%] | other results
CC(C)CCOc1ccc2ccccc2c1-c1c(OCc2cn(C[C@@H](CCCCN)NC(=O)CCc3ccccc3)nn2)ccc2ccccc12.Cl | > 32 | 4 | 16 | 8 | 32 | 3.5 | > 32 | 8 | > 32 | 32 | > 32 | 4 | – | – | – | – | – | – | MIC (Staphylococcus aureus [1]): 16 µg/mL; MIC (Streptococcus pneumoniae [7]): 8 µg/mL; MIC (Staphylococcus aureus [9]): 8 µg/mL; MIC (Staphylococcus aureus [10]): 8 µg/mL; MIC (Enterococcus faecalis [14]): 4 µg/mL; MIC (Staphylococcus aureus [16]): 2 to 4 µg/mL; MIC (Staphylococcus aureus [17]): 8 µg/mL; MIC (Staphylococcus aureus [18]): 8 to 16 µg/mL
COLISTIN | – | – | – | – | – | – | – | – | – | – | – | – | 400% | – | – | – | – | – | MIC (Pseudomonas aeruginosa): 0.25 µg/mL; MIC (Klebsiella pneumoniae): 0.25 µg/mL; Activity (Staphylococcus aureus [20]): < 1000 CFU/mL; Activity (Escherichia coli [21]): 75%; MIC (Acinetobacter baumannii [11]; ATCC 19606 = CIP 70.34 = JCM 6841): 0.25 µg/mL; MIC (Escherichia coli [13]): 0.125 µg/mL
CC(C)CCOc1ccccc1-c1ccccc1OCc1cn(C[C@@H](CCCCN)NC(=O)[C@@H](CCCNC(=N)N)n2cc(CC3CCCCC3)nn2)nn1.Cl.Cl | 16 | 4 | 4 | 4 | 4 | > 32 | 16 | 4 | 8 | 4 | 4 | 2 | 460 - 900% | 1.5 | 42.4 | 120 - 180% | 25 - 40% | 600 | –
CC(C)CCOc1ccc2ccccc2c1-c1c(OCC(=O)N[C@H](CCCCN)C(=O)N[C@H](CCCNC(=N)N)Cn2cc(CC3CCCCC3)nn2)ccc2ccccc12.Cl.Cl | – | – | – | – | – | – | – | – | – | – | – | – | – | – | 78 | – | – | – | MIC (Acinetobacter baumannii [27]): 4 µg/mL; MIC (Staphylococcus aureus [28]): 2 µg/mL; MIC (Clostridioides difficile [29]): 4 µg/mL; MIC (Enterococcus faecalis [30]): 4 µg/mL
CC(C)CCOc1ccccc1-c1ccccc1OCc1cn(C[C@@H](CCCCN)NC(=O)CCc2ccccc2)nn1.Cl | 32 | 8 | 8 | 4 | 16 | 4.8 | 32 | 8 | > 32 | 8 | 32 | 16 | 460 - 900% | 0.2 | 101 | 120 - 180% | 75% | 600 | –
